Assay outcomes as filed in PubChem BioAssay.
UPR CHOP act – apoptotic UPR (CHOP) activation. hit rate 0.34% among 330,000. CHO-CHOP luciferase reporter, luminescence; percent of tunicamycin response over DMSO baseline. activation, % at 10 µM;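 active means at 10 µM dose, activation of 40% or more, normalized to positive control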;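 further: 100% = tunicamycin at 10 µg/mL and 0% = DMSO alone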
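System: CHO-CHOP luciferase reporter cell line; amount: 500 cells/well; buffer or medium: F12 medium containing 10% fetal bovine serum; incubation: 6 h compound exposure at 37 °C after overnight seeding; measured by: luciferase luminescence after 10 min with Steady-Glo reagent; evaluation: % reporter activation, DMSO baseline versus tunicamycin full activation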
XBP1 UPR activ – adaptive UPR (XBP1) activation; CHO-XBP1 luciferase reporter, IRE1-XBP1 UPR activation, luminescence; percent of tunicamycin response, DMSO as zero; activation, % at 20 µM; hit rate 0.33% among 330,000;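 active means versus positive control, 20 µM dose yields 30% or more activation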;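 further: 100% = tunicamycin at 10 µg/mL and 0% = DMSO only wells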
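Material – CHO cell line with stable XBP1 luciferase reporter · Buffer or medium – F12 plus 10% FBS · Compound – single point, 20 µM final compound, 1% DMSO · Schedule – 16-18 h cell attachment at 37 °C, then 6 h compound exposure · Signal – Steady-Glo luminescence read · Benchmarks – high control tunicamycin 10 µg/mL final, low control DMSO vehicle only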
T cell modulator – T cell immune modulators affecting CD8 T cell-vesicle binding; 2C CD8+ T cell-vesicle binding, flow cytometry; active compounds read low; response (vesicle binding), % at 7 µM; hit rate 0.068% among 330,000;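 active means response, share of CD8 T cells binding vesicles, and their 90th percentile fluorescence all below set limits, cut at about 80% in these data, passing the limit was not always enough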;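 further: values below 100% mean blocked vesicle binding to the CD8+ T cells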
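Assay system – 2C mouse CD8+ T cells · Also added – QL9-loaded Drosophila micro-vesicles · Timing – Cell–vesicle co-incubation 1.5 h at 37 °C, staining 20 min on ice · Signal – flow cytometry of vesicle-bound cells · Measure – percent CD8+ FL2 mean versus row control · Controls – Peptide-free naked vesicles (low) and QL9 vesicles with 0.7% DMSO vehicle (high)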
Beta2AR agonist – human beta-2 adrenergic receptor agonism by FAP | hit rate 0.43% among 340,000 | P07550 | response, % (concentration not given with the values) | Am2.2-beta2AR cells, FAP receptor internalization, flow cytometry;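 active means response above a set limit, near 3 SD of response in nonfluorescent compounds, cut at about 42% in these data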
Target sequence (P07550 whole entry, looked up): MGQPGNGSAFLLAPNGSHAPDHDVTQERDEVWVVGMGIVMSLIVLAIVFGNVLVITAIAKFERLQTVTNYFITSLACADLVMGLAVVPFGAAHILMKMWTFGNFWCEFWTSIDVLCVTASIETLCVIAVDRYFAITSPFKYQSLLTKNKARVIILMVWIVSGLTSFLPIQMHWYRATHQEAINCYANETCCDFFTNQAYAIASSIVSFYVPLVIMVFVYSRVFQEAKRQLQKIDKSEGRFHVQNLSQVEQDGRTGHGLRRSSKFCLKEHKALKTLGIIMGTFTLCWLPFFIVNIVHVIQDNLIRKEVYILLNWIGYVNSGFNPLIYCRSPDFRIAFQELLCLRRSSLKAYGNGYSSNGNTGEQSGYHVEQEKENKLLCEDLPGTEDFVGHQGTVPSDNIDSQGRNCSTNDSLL
UPR XBP1 confirm – confirmation of adaptive unfolded protein response (XBP1) activators | shares compounds with XBP1 UPR activ | CHO-XBP1 IRE1-XBP1 luciferase reporter, luminescence | activation, % at 20 µM | hit rate 63% among 1,000 | AID 485299;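 active means reporter signal at least 30% of the positive control's activation in two or more of four replicate wells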;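 further: plate controls were DMSO negative control for no effect and tunicamycin 10 µg/mL positive control for full effect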
An asterisk follows results filed as active; i = inactive; · = no result given. A selection: hits, their analogues and other compounds. The true share with any hit is near 1%.

SMILES	UPR CHOP act	XBP1 UPR activ	T cell modulator	Beta2AR agonist	UPR XBP1 confirm
COc1ccccc1-c1sc2cc3c(cc2c1-c1ccc(OCCN2CCCCC2)cc1)OCO3	6.3	34.9*	319.4	37.6	35.9*
Cc1nc2sc3c(NCc4ccco4)ncnc3c2c2c1COC(C)(C)C2	-0.9	5.6	244.3	-15.7	·
O=C(NCc1ccco1)C1CCC(N2C(=O)C3C4CCC(C4)C3C2=O)CC1 (stereo unspecified)	1.6	-0.8	409.7	1.1	·
COc1ccc(C=O)cc1Cn1c(=O)n(CCC(=O)NCc2ccco2)c(=O)c2sccc21	-0.7	-0.6	396.8	-5.7	·
C/C(=N\NC(=O)c1cc(O)ccc1O)c1cccc(NC(=O)c2cccc(Cl)c2)c1	7.3	-1.7	254.2	4.9	·
Cc1cc(C)c(/C=N/NC(=O)c2nnn(-c3nonc3N)c2CN2CCC(C)CC2)c(C)c1	1.7	31.5*	150.0	-2.1	5.9
Cc1cc(C)c(S(=O)(=O)Nc2ccc3c4c(cccc24)CC3)c(C)c1	0.3	30.2*	432.7	15.1	23.8
COc1ccc([N+](=O)[O-])cc1COc1ccc2c(-c3ccccc3)cc(=O)oc2c1	5.8	47.5*	134.8	2.0	142.6*
CCc1ccc(N(CC(=O)Nc2ccccc2C(=O)N2CCOCC2)S(C)(=O)=O)cc1	-1.1	-1.2	298.6	-4.0	·
Cc1ccc2c(c1)C(c1ccc(N3CCOCC3)cc1)=NNC(c1cccs1)=N2	-1.9	62.0*	242.5	-9.5	57.0*
Cc1cc(-n2c(C)cc(C(=O)CN3C(=O)C(=O)N(C)C3=O)c2C)no1	0.1	-2.6	0.0	5.2	·
O=C(Nc1ccc2c(c1)OCO2)c1cc(-c2ccc(O)cc2)on1	4.8	35.6*	236.4	10.3	10.5
O=C1CC(c2ccccc2)CC(O)=C1C=Nc1cccc(Cl)c1 (stereo unspecified)	34.4	9.8	126.2	-7.1	·
Cc1cc(C(=O)NNC(=O)c2ccccc2[N+](=O)[O-])c(C)o1	2.5	58.6*	408.7	-1.4	2.0
O=C(CSc1ccc2nnc(-c3ccc(Cl)cc3)n2n1)N1CCc2ccccc21	28.6	30.0*	669.7	2.2	-1.6
CCc1ccc(OCCNc2cc(N3CCNC(C)C3)ccc2[N+](=O)[O-])cc1 (stereo unspecified)	5.4	56.3*	328.8	26.8	68.3*
COc1c(Cl)cc(Cl)cc1/C=N/NC(=O)c1nnn(-c2nonc2N)c1CN1CCC(C)CC1	7.3	68.0*	149.5	3.0	91.2*
COc1ccc(C2CC(c3c(-c4ccccc4)c4cc(Cl)ccc4[nH]c3=O)=NN2S(C)(=O)=O)cc1 (stereo unspecified)	-0.6	49.9*	237.0	-0.1	139.9*
Cc1cccc(C)c1NC(=O)C1CSC2(C)CCC(=O)N12 (stereo unspecified)	1.3	-2.2	216.0	3.8	·
COc1ccc(OC)c(C2CC(c3c(-c4ccccc4)c4cc(Cl)ccc4[nH]c3=O)=NN2S(C)(=O)=O)c1 (stereo unspecified)	1.7	54.5*	404.2	-8.4	20.5
COc1ccc(CCn2c(=N)c(C(=O)NCc3ccco3)cc3c(=O)n4ccccc4nc32)cc1OC	·	·	·	16.5	·
CCOC(=O)c1ccc(N2Cc3ccccc3C2=NC(=O)c2cccc([N+](=O)[O-])c2)cc1	16.4	56.1*	984.5	-9.1	5.3
Cc1cccc2sc(NC(=O)C3CSC4(C)CCC(=O)N34)nc12 (stereo unspecified)	-0.1	30.8*	i	-6.9	-1.8
CC(C)(C)N1CC(C(=O)Nc2ccc(S(N)(=O)=O)cc2)CC1=O (stereo unspecified)	-0.9	-3.0	242.2	3.4	·
O=[N+]([O-])c1ccccc1/C=C/C=N/n1c(-c2cc(-c3ccccc3)n[nH]2)n[nH]c1=S	0.1	38.9*	171.4	4.9	3.7
SMILES	UPR CHOP act	XBP1 UPR activ	T cell modulator	Beta2AR agonist	UPR XBP1 confirm
CCOC(=O)C(Cc1c(F)cccc1Cl)c1ccno1 (stereo unspecified)	-0.4	-5.2	188.9	15.9	·
CCCCOc1ccc(C(=O)OCC(=O)N2CCCCCC2)cc1	0.5	2.3	809.7	-3.5	·
Clc1ccc2c(c1)C(N1CCNCC1)Cc1ccccc1S2 (stereo unspecified)	5.3	62.9*	257.5	26.3	72.5*
CCOC(=O)c1nnc(-c2ccc(C)cc2)nc1Oc1ccc(Cl)cc1Cl	31.0	93.8*	211.5	16.7	123.7*
C[C@@H](NC(=O)/C(C#N)=C/c1ccc(O)c(O)c1)c1ccccc1	10.2	3.4	382.5	11.7	·
CCC(=O)Nc1ccc(/C(C)=N\NC(=O)c2ccc(C)s2)cc1	1.1	-1.3	161.3	-7.0	·
